Measured values from ChEMBL document CHEMBL1145941, “Design, synthesis, and biological evaluation of indenoisoquinoline topoisomerase I inhibitors featuring polyamine side chains on the lactam nitrogen” (2003).

How the values were obtained:
[1] = test system: SN12C; assay: Cytotoxicity against human renal SN12C cancer cell lines.; type: functional
[2] = test system: SF-539; assay: Cytotoxicity against human CNSSF-539 cancer cell lines.; type: functional
[3] = test system: OVCAR-3; assay: Cytotoxicity against human ovarian OVCAR-3 cancer cell lines.; type: functional
[4] = test system: Panel (Carcinoma cell lines); assay: Mean graph midpoint for growth inhibition of all human cancer cell lines.; type: functional; parameters: unit: µM
Method in brief: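 Mean graph midpoint from the NCI screen, about 55 human cancer cell lines, test range 10^-8 to 10^-4 M. Computed as the average GI50 across all lines tested, with GI50 values below or above the range set to 10^-8 M or 10^-4 M.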

[5] = test system: DU-145; assay: Cytotoxicity against human prostate DU-145 cancer cell lines.; type: functional
[6] = test system: UACC-62; assay: Cytotoxicity against human melanoma UACC-62 cancer cell lines.; type: functional
[7] = molecular target: T1, DNA topoisomerase 1 (Homo sapiens) (UniProt P11387); assay: Inhibitory activity against DNA topoisomerase I; greater activity than the parent compound 1
T1 sequence (whole entry): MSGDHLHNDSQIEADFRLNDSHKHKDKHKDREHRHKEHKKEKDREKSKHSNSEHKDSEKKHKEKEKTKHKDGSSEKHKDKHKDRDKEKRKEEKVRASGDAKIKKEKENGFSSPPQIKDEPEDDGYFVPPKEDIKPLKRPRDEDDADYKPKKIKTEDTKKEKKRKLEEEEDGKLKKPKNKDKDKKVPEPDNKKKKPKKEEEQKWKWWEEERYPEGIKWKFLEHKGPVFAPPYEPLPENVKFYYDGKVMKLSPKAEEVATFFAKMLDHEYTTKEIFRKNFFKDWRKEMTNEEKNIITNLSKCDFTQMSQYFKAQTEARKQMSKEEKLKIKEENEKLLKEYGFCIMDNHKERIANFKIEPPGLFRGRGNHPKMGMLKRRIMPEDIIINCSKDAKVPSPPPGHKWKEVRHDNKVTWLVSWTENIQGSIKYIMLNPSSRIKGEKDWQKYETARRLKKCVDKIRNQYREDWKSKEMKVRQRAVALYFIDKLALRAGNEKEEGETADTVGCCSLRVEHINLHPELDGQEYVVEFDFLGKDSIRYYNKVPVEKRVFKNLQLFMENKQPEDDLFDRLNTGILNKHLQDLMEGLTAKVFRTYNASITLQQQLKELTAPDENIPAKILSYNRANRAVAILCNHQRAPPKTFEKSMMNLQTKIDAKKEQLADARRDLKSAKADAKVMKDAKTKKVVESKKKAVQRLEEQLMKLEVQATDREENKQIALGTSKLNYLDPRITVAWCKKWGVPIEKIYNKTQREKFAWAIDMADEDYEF

[8] = test system: HCT-116; assay: Cytotoxicity against human colon HCT116 cancer cell lines.; type: functional
[9] = test system: MDA-MB-435; assay: Cytotoxicity against human breast […] cancer cell lines.; type: functional
[10] = molecular target: T1, DNA topoisomerase 1 (Homo sapiens); assay: Compound was tested for its inhibitory activity against DNA topoisomerase I; No activity
[11] = test system: HOP-62; assay: Cytotoxicity was determined in human lung HOP-62 cancer cell lines; type: functional

SMILES | Activity [7] | Activity [10] | GI50 [1] | GI50 [2] | GI50 [3] | MGM [4] | GI50 [5] | GI50 [6] | GI50 [8] | GI50 [9] | GI50 [11]
COc1cc2c3c(n(CCCN(C)C)c(=O)c2cc1OC)-c1cc2c(cc1C3=O)OCO2 | greater activity than compound 1 | – | 900 nM | 190 nM | 1400 nM | 0.35 | 140 nM | 540 nM | 120 nM | 650 nM | 18 nM
COc1cc2c3c(n(CCCN(CCO)CCO)c(=O)c2cc1OC)-c1cc2c(cc1C3=O)OCO2.Cl | – | – | < 10 nM | < 10 nM | 130 nM | 0.07 | < 10 nM | < 10 nM | < 10 nM | 80 nM | < 10 nM
COc1cc2c3c(n(CCCOC(=O)C(F)(F)F)c(=O)c2cc1OC)-c1cc2c(cc1C3=O)OCO2 | greater activity than compound 1 | – | < 10 nM | < 10 nM | 70 nM | 0.15 | 660 nM | < 10 nM | 18 nM | 30 nM | < 10 nM
COc1cc2c3c(n(CCCNCCNCCCN)c(=O)c2cc1OC)-c1cc2c(cc1C3=O)OCO2.Cl.Cl.Cl | – | – | 1700 nM | 8600 nM | 8100 nM | 3 | 4600 nM | 1900 nM | 1300 nM | 3400 nM | 2900 nM
COc1cc2c3c(n(CCN)c(=O)c2cc1OC)-c1cc2c(cc1C3=O)OCO2.Cl | greater activity than compound 1 | – | 360 nM | 1300 nM | 860 nM | 0.34 | 400 nM | 140 nM | 68 nM | – | 580 nM

More lines, main results first:

Activity [7] | Activity [10] | SMILES | GI50 [1] | GI50 [2] | GI50 [3] | MGM [4] | GI50 [5] | GI50 [6] | GI50 [8] | GI50 [9] | GI50 [11]
greater activity than compound 1 | – | COc1cc2c3c(n(CCCNCCCNCCN)c(=O)c2cc1OC)-c1cc2c(cc1C3=O)OCO2.Cl.Cl.Cl | 20000 nM | 38000 nM | 20000 nM | 41 | 52000 nM | 37000 nM | 23000 nM | 38000 nM | –
– | No activity | COc1cc2c3c(n(CCCNCCCNCCCNCCCN)c(=O)c2cc1OC)-c1cc2c(cc1C3=O)OCO2.Cl.Cl.Cl.Cl | 1600 nM | – | 1600 nM | 2 | 1400 nM | 1700 nM | 1500 nM | 1400 nM | 3000 nM
greater activity than compound 1 | – | COc1cc2c3c(n(CCCNCCNCCN)c(=O)c2cc1OC)-c1cc2c(cc1C3=O)OCO2.Cl.Cl.Cl | 2500 nM | 550 nM | 1700 nM | 2.4 | 1200 nM | 2600 nM | 900 nM | 2700 nM | 2800 nM
